According to article PMC9061098 (RSC Advances, 2019):
Peptide text beside a SMILES is read from it.

Experiments:
Experiment in all cases: MIC/MBC microdilution assay
E. coli ATCC 43827 = format: cell-based, Escherichia coli; details: n = 2; for Antibacterial activity, MIC: microdilution, 24 h at 37 °C, absorbance 620 nm; for Antibacterial activity, MBC: plated on MHA, overnight 37 °C
Procedure, shortened: (§1)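 Broth microdilution: 90 µL peptide (200, 100, 50, 25, 12.5 and 6.2 µg mL-1 as added) plus 10 µL inoculum (5 × 10^6 CFU mL-1 as added). Incubation 24 h at 37 °C; growth read as absorbance at 620 nm. For MBC, wells with no visible growth were loop-sampled, spread on MHA and incubated overnight at 37 °C. Run twice (n = 2).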

E. faecalis ATCC 29212 = format: cell-based, Enterococcus faecalis; details: n = 2; for Antibacterial activity, MIC: microdilution, 24 h at 37 °C, absorbance 620 nm; for Antibacterial activity, MBC: plated on MHA, overnight 37 °C
Procedure, shortened: as §1

P. aeruginosa ATCC 27853 = format: cell-based, Pseudomonas aeruginosa; details: n = 2; for Antibacterial activity, MIC: microdilution, 24 h at 37 °C, absorbance 620 nm; for Antibacterial activity, MBC: plated on MHA, overnight 37 °C
Procedure, shortened: as §1

S. aureus ATCC 25923 = format: cell-based, Staphylococcus aureus; details: n = 2; for Antibacterial activity, MIC: microdilution, 24 h at 37 °C, absorbance 620 nm; for Antibacterial activity, MBC: plated on MHA, overnight 37 °C
Procedure, shortened: as §1

E. coli ATCC 25922 = format: cell-based, Escherichia coli; details: n = 2
Procedure, shortened: as §1

E. coli ATCC 11775 = format: cell-based, Escherichia coli; details: n = 2
Procedure, shortened: as §1

[1] = microdilution, 24 h at 37 °C, absorbance 620 nm

Compound: N=C(N)NCCC[C@H](NC(=O)[C@H](Cc1c[nH]c2ccccc12)NC(=O)[C@H](CCC(N)=O)NC(=O)[C@H](Cc1c[nH]c2ccccc12)NC(=O)[C@H](CCCNC(=N)N)NC(=O)[C@@H](N)CCCNC(=N)N)C(N)=O [LfcinB (20–25)] (H-RRWQWR-NH2)
- Antibacterial activity, MIC (E. coli ATCC 43827): 102 µM
- Antibacterial activity, MBC (E. coli ATCC 43827): 203 µM
- Antibacterial activity, MIC (E. faecalis ATCC 29212): > 203 µM
- Antibacterial activity, MBC (E. faecalis ATCC 29212): > 203 µM
- Antibacterial activity, MIC (P. aeruginosa ATCC 27853): 203 µM
- Antibacterial activity, MBC (P. aeruginosa ATCC 27853): > 203 µM
- Antibacterial activity, MIC (S. aureus ATCC 25923): 203 µM
- Antibacterial activity, MBC (S. aureus ATCC 25923): > 203 µM

Compound: CSCC[C@H](NC(=O)[C@H](CCCNC(=N)N)NC(=O)[C@H](Cc1c[nH]c2ccccc12)NC(=O)[C@H](CCC(N)=O)NC(=O)[C@H](Cc1c[nH]c2ccccc12)NC(=O)[C@H](CCCNC(=N)N)NC(=O)[C@@H](N)CCCNC(=N)N)C(=O)N[C@@H](CCCCN)C(=O)N[C@@H](CCCCN)C(=O)N[C@@H](CC(C)C)C(=O)NCC(N)=O [LfcinB (20–30)] (H-RRWQWRMKKLG-NH2)
- Antibacterial activity, MIC (E. coli ATCC 43827): 65 µM
- Antibacterial activity, MBC (E. coli ATCC 43827): 130 µM
- Antibacterial activity, MIC (E. faecalis ATCC 29212): > 130 µM
- Antibacterial activity, MBC (E. faecalis ATCC 29212): > 130 µM
- Antibacterial activity, MIC (P. aeruginosa ATCC 27853): > 130 µM
- Antibacterial activity, MBC (P. aeruginosa ATCC 27853): > 130 µM
- Antibacterial activity, MIC (S. aureus ATCC 25923): 130 µM
- Antibacterial activity, MBC (S. aureus ATCC 25923): > 130 µM

Compound: N=C(N)NCCC[C@H](NC(=O)[C@H](Cc1c[nH]c2ccccc12)NC(=O)[C@H](CCC(N)=O)NC(=O)[C@H](Cc1c[nH]c2ccccc12)NC(=O)[C@H](CCCNC(=N)N)NC(=O)[C@H](Cc1c[nH]c2ccccc12)NC(=O)[C@H](CCC(N)=O)NC(=O)[C@H](Cc1c[nH]c2ccccc12)NC(=O)[C@@H](N)CCCNC(=N)N)C(N)=O [LfcinB (21–25)Pal] (H-RWQWRWQWR-NH2)
- Antibacterial activity, MIC (E. coli ATCC 25922; [1]): 17 µM
- Antibacterial activity, MBC (E. coli ATCC 25922; plated on MHA, overnight 37 °C): 34 µM
- Antibacterial activity, MIC (E. coli ATCC 43827): 17 µM
- Antibacterial activity, MBC (E. coli ATCC 43827): 67 µM
- Antibacterial activity, MIC (E. faecalis ATCC 29212): 67 µM
- Antibacterial activity, MBC (E. faecalis ATCC 29212): 67 µM
- Antibacterial activity, MIC (E. coli ATCC 11775; [1]): 17 µM
- Antibacterial activity, MBC (E. coli ATCC 11775; plated on MHA, overnight 37 °C): 17 µM
- Antibacterial activity, MIC (P. aeruginosa ATCC 27853): 67 µM
- Antibacterial activity, MBC (P. aeruginosa ATCC 27853): 135 µM
- Antibacterial activity, MIC (S. aureus ATCC 25923): 135 µM
- Antibacterial activity, MBC (S. aureus ATCC 25923): > 135 µM

Compound: CSCC[C@H](NC(=O)[C@H](CCCNC(=N)N)NC(=O)[C@H](Cc1c[nH]c2ccccc12)NC(=O)[C@H](CCC(N)=O)NC(=O)[C@H](Cc1c[nH]c2ccccc12)NC(=O)[C@H](CCCNC(=N)N)NC(=O)[C@H](CCCNC(=N)N)NC(=O)[C@H](C)NC(=O)[C@H](CCCCN)NC(=O)[C@@H](N)Cc1ccccc1)C(=O)N[C@@H](CCCCN)C(=O)N[C@@H](CCCCN)C(=O)N[C@@H](CC(C)C)C(=O)NCC(=O)N[C@@H](C)C(N)=O [[Ala^19]-LfcinB (17–31)]
- Antibacterial activity, MIC (E. coli ATCC 43827): 102 µM
- Antibacterial activity, MBC (E. coli ATCC 43827): > 102 µM
- Antibacterial activity, MIC (E. faecalis ATCC 29212): > 102 µM
- Antibacterial activity, MBC (E. faecalis ATCC 29212): > 102 µM
- Antibacterial activity, MIC (P. aeruginosa ATCC 27853): 102 µM
- Antibacterial activity, MBC (P. aeruginosa ATCC 27853): > 102 µM
- Antibacterial activity, MIC (S. aureus ATCC 25923): > 102 µM
- Antibacterial activity, MBC (S. aureus ATCC 25923): > 102 µM
